We go through 5 molecules from ChEMBL document CHEMBL2375338, “Hydrolyzable tannins of tamaricaceous plants. V. Structures of monomeric-trimeric tannins and cytotoxicity of macrocyclic-type tannins isolated from Tamarix nilotica (1)” (J Nat Prod, 2013).

In one series the test system is HL-60. Kind of series: Cytotoxicity against human HL60 cells after 48 hrs by trypan blue exclusion assay. Conditions: HL-60, 48 h.
The nature of series [1]: Cytotoxicity against human HGF cells after 48 hrs by MTT assay. The format is cell-based. The gist of the method:
(§1)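 Adherent cells seeded 5 × 10^3/well and grown 48 h, then medium replaced with fresh medium holding test compound (DMSO stock 20 mM; top well 100 μM, serial 2-fold dilutions, triplicate wells). After a further 48 h, cells were washed with PBS lacking Ca/Mg and given 0.2 mg/mL MTT for 4 h. Lysis was in DMSO and A540 was read. CC50 came from the dose–response curve.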

Series [2] can be described thus: Cytotoxicity against human HPC cells after 48 hrs by MTT assay. It counts as cell-based. The gist of the method:
as §1

For another series, the system named is HSC-4. Kind of series: Cytotoxicity against human HSC4 cells after 48 hrs by MTT assay. The following applies: HSC-4, 48 h. The format is functional. The gist of the method:
as §1
(Formazan colour is commonly taken as a measure of viable cells.)

The next series deals with HSC-2. Kind of series: Cytotoxicity against human HSC2 cells after 48 hrs by MTT assay. It counts as functional. Conditions: HSC-2, 48 h. The gist of the method: as §1
The test system of another series is HSC-3. The experiment in a line: Cytotoxicity against human HSC3 cells after 48 hrs by MTT assay. The following applies: HSC-3, 48 h. The format is functional. The gist of the method: as §1
Series [3] is described as follows: Cytotoxicity against human HPLF cells after 48 hrs by MTT assay. It counts as cell-based. The gist of the method: as §1

For `O=C1O[C@@H]2O[C@@H]3COC(=O)c4cc(O)c(O)c(O)c4-c4c(cc(O)c(O)c4O)C(=O)O[C@H]3[C@H](OC(=O)c3cc(O)c(O)c(O)c3)[C@H]2OC(=O)c2cc(O)c(O)c(O)c2Oc2cc(cc(O)c2O)C(=O)O[C@@H]2O[C@@H]3COC(=O)c4cc(O)c(O)c(O)c4-c4c(cc(O)c(O)c4O)C(=O)O[C@H]3[C@H](OC(=O)c3cc(O)c(O)c(O)c3)[C@H]2OC(=O)c2cc(O)c(O)c(O)c2Oc2cc(cc(O)c2O)C(=O)O[C@@H]2O[C@@H]3COC(=O)c4cc(O)c(O)c(O)c4-c4c(cc(O)c(O)c4O)C(=O)O[C@H]3[C@H](OC(=O)c3cc(O)c(O)c(O)c3)[C@H]2OC(=O)c2cc(O)c(O)c(O)c2Oc2c(O)cc1cc2O`, the CC50 (as a rule, the concentration giving 50% cytotoxicity) in the series on HL-60 stood at 30.5 µM; with HSC-4 it was 42.9 µM; in the series on HSC-2 it was 22.3 µM; in the series with HSC-3 it was 34.2 µM. In addition, the CC50 at 48 h in series [1] was 96.6 µM; in series [2], 90.7 µM; in series [3] it was greater than 100 µM.
As to `O=C1O[C@@H]2O[C@@H]3COC(=O)c4cc(O)c(O)c(O)c4-c4c(cc(O)c(O)c4O)C(=O)O[C@H]3[C@H](OC(=O)c3cc(O)c(O)c(O)c3)[C@H]2OC(=O)c2cc(O)c(O)c(O)c2Oc2c(O)cc(cc2O)C(=O)O[C@@H]2O[C@@H]3COC(=O)c4cc(O)c(O)c(O)c4-c4c(cc(O)c(O)c4O)C(=O)O[C@H]3[C@H](OC(=O)c3cc(O)c(O)c(O)c3)[C@H]2OC(=O)c2cc(O)c(O)c(O)c2Oc2c(O)cc1cc2O`, the CC50 in the series on HL-60 was determined as 55.9 µM; in the series with HSC-4, 43 µM; in the series with HSC-2 it was 23 µM; in the series with HSC-3, 47.8 µM. Further, the 50% cytotoxic concentration (CC50) at 48 h is 93.6 µM in series [1], 88.3 µM in series [2] and greater than 100 µM in series [3].
In the case of `O=C1O[C@@H]2O[C@@H]3COC(=O)c4cc(O)c(O)c(O)c4-c4c(cc(O)c(O)c4O)C(=O)O[C@H]3[C@H](OC(=O)c3cc(O)c(O)c(O)c3)[C@H]2OC(=O)c2cc(O)c(O)c(O)c2Oc2cc(cc(O)c2O)C(=O)O[C@@H]2O[C@H](CO)[C@@H](O)[C@H](OC(=O)c3cc(O)c(O)c(O)c3)[C@H]2OC(=O)c2cc(O)c(O)c(O)c2Oc2c(O)cc1cc2O`, the CC50 with HL-60 turned out to be 62 µM; in the series with HSC-4 it was 26.6 µM; in the series on HSC-2, 20.2 µM; in the series on HSC-3, 20.8 µM. Further, the figures for the CC50 at 48 h in series [1], in series [2] and in series [3] were greater than 100 µM, 80.3 µM and greater than 100 µM, respectively.
For `O=C1O[C@@H]2O[C@@H]3COC(=O)c4cc(O)c(O)c(O)c4-c4c(cc(O)c(O)c4O)C(=O)O[C@H]3[C@H](OC(=O)c3cc(O)c(O)c(O)c3)[C@H]2OC(=O)c2cc(O)c(O)c(O)c2Oc2c(O)cc(cc2O)C(=O)O[C@@H]2O[C@H](CO)[C@@H](O)[C@H](OC(=O)c3cc(O)c(O)c(O)c3)[C@H]2OC(=O)c2cc(O)c(O)c(O)c2Oc2cc1cc(O)c2O`, the CC50 in the series with HL-60 came to 70.8 µM; with HSC-4 it was 24.5 µM; in the series with HSC-2, 18.5 µM; with HSC-3, 21.9 µM. Further, the values for the half-maximal cytotoxic concentration (CC50) at 48 h in series [1], in series [2] and in series [3] were greater than 100 µM, 81 µM and greater than 100 µM, respectively.
As for `O=C1O[C@@H]2O[C@@H]3COC(=O)c4cc(O)c(O)c(O)c4-c4c(cc(O)c(O)c4O)C(=O)O[C@H]3[C@H](OC(=O)c3cc(O)c(O)c(O)c3)[C@H]2OC(=O)c2cc(O)c(O)c(O)c2Oc2cc(cc(O)c2O)C(=O)O[C@@H]2O[C@@H]3COC(=O)c4cc(O)c(O)c(O)c4-c4c(cc(O)c(O)c4O)C(=O)O[C@H]3[C@H](OC(=O)c3cc(O)c(O)c(O)c3)[C@H]2OC(=O)c2cc(O)c(O)c(O)c2Oc2c(O)cc1cc2O`, the cytotoxic concentration (CC50) in the series on HL-60 was found to be 54.2 µM; in the series on HSC-4 it was 28.7 µM; with HSC-2 it was 19.9 µM; in the series with HSC-3 it was 24.3 µM. In addition, the CC50 at 48 h in series [1] was 95 µM; in series [2] it was 84.3 µM; in series [3], greater than 100 µM.
